Reference: ChEMBL document CHEMBL1828568, “Novel imaging agents for β-amyloid plaque based on the N-benzoylindole core” (Bioorg Med Chem Lett, 2011)
pKi: −log10 of the molar value.

Assay: Displacement of [125I]TZDM from amyloid beta (1 to 40) aggregates after 2 hrs by gamma counting
Summary of the method: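 Competition binding against [125I]TZDM as radiolabeled standard, using Aβ1–40 aggregates; run in triplicate, results as mean ± SD.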

## O=C(/C=C/c1ccccc1)n1ccc2ccccc21
  pKi: 7.80
